ChEMBL document CHEMBL1148329, “Synthesis and structure-activity studies on N-[5-(1H-imidazol-4-yl)-5,6,7,8-tetrahydro-1-naphthalenyl]methanesulfonamide, an imidazole-containing alpha(1A)-adrenoceptor agonist” (J Med Chem, 2004)
Activity calls are given as the source filed them. The calls are words filed in the database; no cut-off is given here.

Tests used:
[1] = molecular target: Alpha adrenergic receptor 1A and 1B (Rattus norvegicus) (UniProt P15823+P43140); assay: Selectivity is ratio of pKi (binding affinity) of alpha-1B receptor to that of alpha-1A receptor.; type: protein assay
[2] = molecular target: Alpha adrenergic receptor 1A and 1D (Rattus norvegicus) (UniProt P23944+P43140); assay: Selectivity is ratio of pKi (binding affinity) of Alpha-1D to that of alpha1A; type: protein assay
[3] = molecular target: T1, Alpha-1D adrenergic receptor (Rattus norvegicus, UniProt P23944); assay: In vitro binding affinity towards alpha-1D adrenergic receptor of rat clone in radioligand binding assay
T1 sequence (P23944 whole entry): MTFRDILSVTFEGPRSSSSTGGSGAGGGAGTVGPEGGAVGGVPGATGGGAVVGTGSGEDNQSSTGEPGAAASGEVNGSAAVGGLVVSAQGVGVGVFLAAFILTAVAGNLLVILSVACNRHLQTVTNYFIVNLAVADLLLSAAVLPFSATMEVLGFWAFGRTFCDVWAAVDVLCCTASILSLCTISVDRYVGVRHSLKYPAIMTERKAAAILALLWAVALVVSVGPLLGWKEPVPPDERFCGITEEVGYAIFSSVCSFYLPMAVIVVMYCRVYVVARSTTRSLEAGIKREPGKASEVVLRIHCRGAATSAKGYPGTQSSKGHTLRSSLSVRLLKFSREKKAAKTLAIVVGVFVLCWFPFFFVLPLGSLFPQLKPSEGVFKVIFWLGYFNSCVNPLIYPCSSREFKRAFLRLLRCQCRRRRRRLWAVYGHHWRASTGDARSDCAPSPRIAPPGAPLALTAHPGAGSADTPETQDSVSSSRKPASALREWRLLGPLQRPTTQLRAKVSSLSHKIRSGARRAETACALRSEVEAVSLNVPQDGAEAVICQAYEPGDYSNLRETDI
In short: (§1)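 Radioligand binding at α1 subtypes: α1A from rat submaxillary gland, α1B hamster clone, α1D rat clone. Run essentially per an earlier method.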

[4] = molecular target: T2, Alpha-1A adrenergic receptor (Bos taurus, UniProt P18130); assay: In vitro binding affinity towards alpha-1A adrenergic receptor of bovine clone in radioligand binding assay
T2 sequence (P18130 whole entry): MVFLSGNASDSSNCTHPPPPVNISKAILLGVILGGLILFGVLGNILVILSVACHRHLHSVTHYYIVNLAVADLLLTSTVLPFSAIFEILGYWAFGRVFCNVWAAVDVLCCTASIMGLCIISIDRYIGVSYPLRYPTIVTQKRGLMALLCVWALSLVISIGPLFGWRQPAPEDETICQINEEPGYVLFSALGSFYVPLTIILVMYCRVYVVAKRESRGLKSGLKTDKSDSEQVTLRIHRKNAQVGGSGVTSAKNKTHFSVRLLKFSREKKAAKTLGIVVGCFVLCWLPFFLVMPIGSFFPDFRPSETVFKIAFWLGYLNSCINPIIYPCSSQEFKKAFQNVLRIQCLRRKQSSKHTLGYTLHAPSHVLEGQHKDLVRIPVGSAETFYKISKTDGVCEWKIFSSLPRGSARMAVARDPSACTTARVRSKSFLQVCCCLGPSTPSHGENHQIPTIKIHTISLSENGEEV

[5] = molecular target: T3, Alpha-1B adrenergic receptor (Mesocricetus auratus, UniProt P18841); assay: In vitro binding affinity towards alpha-1B adrenergic receptor of hamster clone in radioligand binding assay; type: single protein; in short: as §1
T3 sequence (P18841 whole entry): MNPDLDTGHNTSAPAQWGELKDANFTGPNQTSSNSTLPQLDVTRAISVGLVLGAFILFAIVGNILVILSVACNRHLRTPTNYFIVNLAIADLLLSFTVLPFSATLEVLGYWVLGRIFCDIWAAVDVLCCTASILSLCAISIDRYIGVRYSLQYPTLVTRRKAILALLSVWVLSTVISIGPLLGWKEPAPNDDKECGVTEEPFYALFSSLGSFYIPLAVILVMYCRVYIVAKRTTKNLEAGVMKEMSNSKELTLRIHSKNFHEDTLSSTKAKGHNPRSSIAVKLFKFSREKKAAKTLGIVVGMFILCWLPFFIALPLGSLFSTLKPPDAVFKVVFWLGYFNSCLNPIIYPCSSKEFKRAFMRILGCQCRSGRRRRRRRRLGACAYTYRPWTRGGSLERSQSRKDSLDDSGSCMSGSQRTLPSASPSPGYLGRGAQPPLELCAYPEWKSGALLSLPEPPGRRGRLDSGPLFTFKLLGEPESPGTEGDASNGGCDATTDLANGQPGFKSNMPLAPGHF

[6] = molecular target: Alpha-1A adrenergic receptor (Oryctolagus cuniculus) (UniProt O02824); assay: Functional agonism of the compounds to constrict tissue containing the alpha-1A adrenergic receptor in rabbit urethra; Inactive
[7] = molecular target: T4, Alpha-1A adrenergic receptor (Rattus norvegicus, UniProt P43140); assay: In vitro binding affinity towards alpha-1A adrenergic receptor of rat submaxillary gland in radioligand binding assay; in short: as §1
T4 sequence (P43140 whole entry): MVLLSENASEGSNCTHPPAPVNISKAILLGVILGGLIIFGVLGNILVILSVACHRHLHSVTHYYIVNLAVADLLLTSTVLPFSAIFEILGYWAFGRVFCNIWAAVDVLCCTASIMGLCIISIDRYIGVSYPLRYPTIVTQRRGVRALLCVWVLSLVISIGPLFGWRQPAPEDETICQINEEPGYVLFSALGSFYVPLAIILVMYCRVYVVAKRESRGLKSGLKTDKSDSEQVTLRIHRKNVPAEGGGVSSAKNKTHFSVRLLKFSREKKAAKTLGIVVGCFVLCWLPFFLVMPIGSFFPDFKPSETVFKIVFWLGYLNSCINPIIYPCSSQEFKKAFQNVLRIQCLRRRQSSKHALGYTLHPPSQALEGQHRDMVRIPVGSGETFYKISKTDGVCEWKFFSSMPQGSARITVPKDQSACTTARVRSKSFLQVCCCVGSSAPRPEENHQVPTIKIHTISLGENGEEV

[8] = molecular target: T5, Alpha-1A adrenergic receptor (Oryctolagus cuniculus) (UniProt O02824); assay: Efficacy relative to phenylephrine (PE) to constrict tissue containing the alpha-1A adrenergic receptor in rabbit urethra; type: functional, tissue-based
T5 sequence (whole entry): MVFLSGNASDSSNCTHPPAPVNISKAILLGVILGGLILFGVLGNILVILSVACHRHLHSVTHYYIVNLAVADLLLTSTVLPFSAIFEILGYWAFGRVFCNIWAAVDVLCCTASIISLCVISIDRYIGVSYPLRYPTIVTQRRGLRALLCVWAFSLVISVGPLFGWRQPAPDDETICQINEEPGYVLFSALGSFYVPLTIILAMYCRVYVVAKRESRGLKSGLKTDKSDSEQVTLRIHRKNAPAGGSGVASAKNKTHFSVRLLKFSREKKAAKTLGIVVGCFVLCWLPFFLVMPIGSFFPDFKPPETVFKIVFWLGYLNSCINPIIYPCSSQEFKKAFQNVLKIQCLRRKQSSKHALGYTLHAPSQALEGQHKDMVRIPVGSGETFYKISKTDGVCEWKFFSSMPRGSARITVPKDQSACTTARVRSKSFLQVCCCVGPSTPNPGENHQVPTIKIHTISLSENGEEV
In short: (§2)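 α1-agonist dose–response curves in isolated tissue: rabbit urethra (α1A), rat spleen (α1B), rat aorta (α1D). Agonist potency and efficacy read from the concentration–response curves.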

Canis familiaris [9] = assay: Uroselectivity was determined by measuring effective dose required for 5 mmHg increase of intraurethral pressure (IUP) in vivo in dog; IA = Inactive; type: functional, organism-based; conditions: Canis lupus familiaris
In short: (§3)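 Dog model recording intraurethral pressure (IUP) and mean arterial pressure (MAP) simultaneously. Increasing iv doses given, maximal effect of each dose taken. Doses giving a 5 mmHg rise in IUP (ED Δ5) or 20 mmHg rise in MAP (ED Δ20) were calculated, in nmol/kg ± SEM, n ≥ 4 (2 or 3 where footnoted).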

Canis familiaris [10] = assay: Uroselectivity was determined by measuring effective dose required for 20 mmHg increase of mean arterial pressure (MAP) in vivo in dog; IA = Inactive; type: functional, organism-based; conditions: Canis lupus familiaris; Artery; in short: as §3
[11] = molecular target: T6, Alpha-1D adrenergic receptor (Rattus norvegicus) (UniProt P23944); assay: Efficacy relative to phenylephrine (PE) constrict tissue containing the alpha-1D adrenergic receptor in rat aorta; type: functional, tissue-based; in short: as §2
T6 sequence (whole entry): T1 sequence (P23944 whole entry)

[12] = molecular target: T7, Alpha-2A adrenergic receptor (Homo sapiens, UniProt P08913); assay: In vitro binding affinity towards alpha-2A adrenergic receptor of human clone in radioligand binding assay
T7 sequence (P08913 whole entry): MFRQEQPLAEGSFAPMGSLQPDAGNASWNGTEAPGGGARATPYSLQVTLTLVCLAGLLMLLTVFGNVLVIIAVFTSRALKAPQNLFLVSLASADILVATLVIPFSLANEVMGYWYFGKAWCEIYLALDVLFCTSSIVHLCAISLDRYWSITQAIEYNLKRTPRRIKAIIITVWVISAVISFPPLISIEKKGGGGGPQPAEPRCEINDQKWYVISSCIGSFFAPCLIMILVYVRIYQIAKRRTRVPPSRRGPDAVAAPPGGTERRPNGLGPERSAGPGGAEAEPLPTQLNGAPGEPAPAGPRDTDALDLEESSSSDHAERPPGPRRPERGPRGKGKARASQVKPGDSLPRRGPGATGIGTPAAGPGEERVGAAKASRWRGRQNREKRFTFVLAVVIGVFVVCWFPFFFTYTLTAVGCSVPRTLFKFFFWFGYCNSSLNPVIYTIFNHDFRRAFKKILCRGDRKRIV

[13] = molecular target: T6, Alpha-1D adrenergic receptor (Rattus norvegicus); assay: Functional agonism of the compounds to constrict tissue containing the alpha-1D adrenergic receptor in rat aorta; type: tissue-based
In short: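 Agonist dose–response curves were run on isolated tissue: rabbit urethra for α1A, rat spleen for α1B, and rat aorta for α1D.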

[14] = molecular target: T8, Alpha-2B adrenergic receptor (Rattus norvegicus, UniProt P19328); assay: In vitro binding affinity towards alpha-2B adrenergic receptor of rat neonatal lung in radioligand binding assay
T8 sequence (P19328 whole entry): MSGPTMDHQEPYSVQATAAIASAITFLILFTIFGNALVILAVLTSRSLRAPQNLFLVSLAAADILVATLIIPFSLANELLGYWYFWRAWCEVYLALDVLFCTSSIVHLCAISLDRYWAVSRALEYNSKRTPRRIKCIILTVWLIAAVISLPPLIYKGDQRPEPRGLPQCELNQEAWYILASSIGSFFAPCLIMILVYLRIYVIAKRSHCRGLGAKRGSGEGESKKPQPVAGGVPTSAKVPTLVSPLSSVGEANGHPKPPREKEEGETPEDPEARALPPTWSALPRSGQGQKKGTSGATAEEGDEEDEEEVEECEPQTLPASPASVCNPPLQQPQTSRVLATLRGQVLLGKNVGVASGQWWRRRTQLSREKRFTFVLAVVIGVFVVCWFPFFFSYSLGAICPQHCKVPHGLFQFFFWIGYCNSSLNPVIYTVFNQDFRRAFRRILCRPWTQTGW

Canis familiaris [15] = assay: Uroselectivity was determined by measuring effective dose required for 20 mmHg increase of mean arterial pressure (MAP) in vivo in dog; type: functional, Canis lupus familiaris, Artery; in short: as §3
Canis familiaris [16] = assay: Uroselectivity was determined by measuring effective dose required for 5 mmHg increase of intraurethral pressure (IUP) in vivo in dog; type: functional, Canis lupus familiaris; in short: as §3
[17] = Relative affinities for alpha-2a and alpha-1A receptors
Rattus norvegicus = organism: Rattus norvegicus; assay: Relative affinities for alpha2B and alpha1A receptors

Sequence of Alpha adrenergic receptor 1A and 1B (Rattus norvegicus) (P15823 whole entry, looked up, one chain of several): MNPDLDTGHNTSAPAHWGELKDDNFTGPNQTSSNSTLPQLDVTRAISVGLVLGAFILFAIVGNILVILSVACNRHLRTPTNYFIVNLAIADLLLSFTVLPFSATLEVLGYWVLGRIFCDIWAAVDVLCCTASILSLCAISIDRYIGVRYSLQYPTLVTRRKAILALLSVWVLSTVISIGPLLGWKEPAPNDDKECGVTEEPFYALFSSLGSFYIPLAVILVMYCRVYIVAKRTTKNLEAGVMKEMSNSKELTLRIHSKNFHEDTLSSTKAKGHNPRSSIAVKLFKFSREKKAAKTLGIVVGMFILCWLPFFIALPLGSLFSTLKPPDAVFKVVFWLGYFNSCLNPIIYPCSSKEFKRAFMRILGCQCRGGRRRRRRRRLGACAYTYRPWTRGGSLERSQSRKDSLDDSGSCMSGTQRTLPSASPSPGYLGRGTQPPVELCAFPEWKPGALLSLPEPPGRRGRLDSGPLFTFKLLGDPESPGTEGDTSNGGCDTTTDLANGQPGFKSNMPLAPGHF

Compound	Selectivity [1]	Selectivity [2]	Ki [3] [nM]	Ki [5] [nM]	pD2 [6]	further results
O=S(=O)(Nc1cccc2c1CCCC2c1c[nH]cn1)c1ccc2ccccc2c1 (stereo unspecified)	1	0.4	100	214	inactive	Ki [4]: 692 nM
CCS(=O)(=O)Nc1cccc2c1CCCC2CN (stereo unspecified)	> 10	> 10	> 10000	> 10000	inactive	Ki [7]: 794 nM
Cn1cnc(C2CCCc3c(NS(C)(=O)=O)cccc32)c1 (stereo unspecified)						Efficacy [8]: 40%; ED delta5 (Canis familiaris [9]): inactive; ED delta20 (Canis familiaris [10]): inactive
CS(=O)(=O)Nc1cccc2c1CCC=C2c1c[nH]cn1						ED delta5 (Canis familiaris [9]): inactive; ED delta20 (Canis familiaris [10]): inactive
CS(=O)(=O)Nc1c(O)ccc2c1CCCC2C1=NCCN1 (stereo unspecified)			1480	2950		Efficacy [8]: 88%; Efficacy [11]: 100%; Ki [12]: 33.1 nM; pD2 [13]: 5.59; Ki [14]: 245 nM; ED delta20 (Canis familiaris [15]): 0.27 nM/kg; ED delta5 (Canis familiaris [16]): 0.16 nM/kg
CCS(=O)(=O)Nc1cccc(C2CCNC2)c1 (stereo unspecified)	> 20	2	1000	> 10000	inactive	Ki [7]: 501 nM
CCS(=O)(=O)Nc1ccc2c(c1)C(c1c[nH]cn1)CCC2 (stereo unspecified)	1	0.2	339	1350		Selectivity [17]: 0.02; Ki [4]: 2040 nM; Ki [12]: 22.9 nM; Ki [14]: 22.4 nM; Selectivity (Rattus norvegicus): 0.02
